First the molecules themselves.
B1: Osa-1-4 twister ribozyme (parent)
chain: CCGCCUAACACUGCCAAUGCCGGUCCCAAGCCCGGAUAAAAGUGGAGGGGGCGG

Variants of B1 are the subject of the series. Put plainly: self-cleavage, relative activity (ratio to wild type); higher = more cleavage; co-transcriptional. Put shortly:
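A DNA template was synthesised for a 54-nucleotide twister ribozyme from Oryza sativa, with 97 % wild-type base and 1 % of each other base at each of the 48 positions downstream of the cleavage site. The ribozyme cleaved itself co-transcriptionally during 2 h of in vitro transcription at 37 °C. Reverse transcription with a template-switching oligonucleotide, PCR amplification and deep sequencing followed, and cleavage status came from reads with or without upstream sequence. Relative activity is the fraction cleaved normalised to wild type.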
Turning to C15A G13A, the self-cleavage was determined as 0.04.

For C15A G13C, the self-cleavage is 0.04.

Take C15A G13U: the self-cleavage was determined as 0.02.

In the case of C14U G49C, the self-cleavage amounted to 0.05.

Turning to C14U G49U, the self-cleavage is 0.06.

On to C14U G49A, for which the self-cleavage is 0.05.

Regarding C14G C27A, the self-cleavage worked out at 0.03.

Consider C14G C27U, for which the self-cleavage was 0.07.

In the case of C14G C27G, the self-cleavage was 0.07.

As to C14U U24G, the self-cleavage turned out to be 0.02.

C14U U24C: the self-cleavage stood at 0.05.

For C14U U24A, the self-cleavage is 0.04.

Consider C15G C33A, for which the self-cleavage was 0.05.

On to C15G C33U, for which the self-cleavage amounted to 0.11.

Take C15G C33G: the self-cleavage was found to be 0.06.

With C14G C25A, the self-cleavage amounted to 0.03.

For C14G C25G, the self-cleavage amounted to 0.07.

Consider C14G C25U, for which the self-cleavage worked out at 0.12.

For C14U C20G, the self-cleavage was 0.05.

Consider C14U C20A, for which the self-cleavage was 0.51.

Consider C14U C20U, for which the self-cleavage stood at 0.48.

Consider C15A U43A, for which the self-cleavage was found to be 0.14.

As for C15A U43G, the self-cleavage is 0.11.

Consider C15A U43C, for which the self-cleavage was 0.1.

Regarding C15G C20G, the self-cleavage was 0.08.

As to C15G C20U, the self-cleavage stood at 0.69.

On to C15G C20A, for which the self-cleavage was 0.54.

Consider C15A G45C, for which the self-cleavage turned out to be 0.04.

As for C15A G45U, the self-cleavage amounted to 0.04.

Regarding C15A G45A, the self-cleavage was determined as 0.05.

With C14G G22A, the self-cleavage turned out to be 0.07.

On to C14G G22C, for which the self-cleavage was 0.07.

Turning to C14G G22U, the self-cleavage came out at 0.07.

With C15A U24A, the self-cleavage turned out to be 0.05.

In the case of C15A U24G, the self-cleavage is 0.02.

Turning to C15A U24C, the self-cleavage is 0.08.

Take C14G G45C: the self-cleavage came to 0.03.

With C14G G45A, the self-cleavage was determined as 0.04.

As to C14G G45U, the self-cleavage was determined as 0.03.

Regarding C14G U18A, the self-cleavage came out at 0.16.

For C14G U18G, the self-cleavage stood at 0.27.

Turning to C14G U18C, the self-cleavage amounted to 0.15.

As for C14U U12G, the self-cleavage worked out at 0.05.

As to C14U U12C, the self-cleavage was 0.09.

With C14U U12A, the self-cleavage is 0.09.

In the case of C14G G13U, the self-cleavage was 0.05.

For the variant C14G G13A, the self-cleavage was determined as 0.07.

As for C14G G13C, the self-cleavage was determined as 0.01.

For the variant C15A C31U, the self-cleavage came out at 0.09.

On to C15A C31A, for which the self-cleavage stood at 0.03.

Turning to C15A C31G, the self-cleavage was 0.05.

For C15G C31U, the self-cleavage worked out at 0.09.

On to C15G C31A, for which the self-cleavage came out at 0.03.

Consider C15G C31G, for which the self-cleavage stood at 0.12.

With C15A G51C, the self-cleavage was found to be 0.04.

Turning to C15A G51U, the self-cleavage was 0.07.

For the variant C15A G51A, the self-cleavage turned out to be 0.1.

For the variant C15G G23A, the self-cleavage was determined as 0.14.

Regarding C15G G23C, the self-cleavage was found to be 0.07.

On to C15G G23U, for which the self-cleavage was determined as 0.04.

Take C15A G50C: the self-cleavage was 0.14.

For C15A G50U, the self-cleavage stood at 0.23.

With C15A G50A, the self-cleavage was found to be 0.38.

Turning to C14G U24C, the self-cleavage worked out at 0.04.

Regarding C14G U24A, the self-cleavage turned out to be 0.04.

In the case of C14G U24G, the self-cleavage is 0.02.

Take C14U G22C: the self-cleavage amounted to 0.04.

As to C14U G22A, the self-cleavage turned out to be 0.21.

Regarding C14U G22U, the self-cleavage worked out at 0.11.

For the variant C14U G48A, the self-cleavage was determined as 0.05.

For C14U G48C, the self-cleavage was determined as 0.05.

In the case of C14U G48U, the self-cleavage was found to be 0.05.

As to C15A U37G, the self-cleavage stood at 0.78.

Turning to C15A U37C, the self-cleavage came to 0.59.

In the case of C15A U37A, the self-cleavage came out at 0.51.

On to C15A G53C, for which the self-cleavage was determined as 0.06.

With C15A G53U, the self-cleavage was 0.1.

Regarding C15A G53A, the self-cleavage was found to be 0.14.

In the case of C14U G44C, the self-cleavage stood at 0.33.

For the variant C14U G44A, the self-cleavage was found to be 0.59.

On to C14U G44U, for which the self-cleavage was 0.14.

As for C15A U18C, the self-cleavage came out at 0.58.

In the case of C15A U18A, the self-cleavage amounted to 0.51.

For the variant C15A U18G, the self-cleavage turned out to be 0.49.

Take C14G G53U: the self-cleavage is 0.06.

Regarding C14G G53A, the self-cleavage is 0.09.

For the variant C14G G53C, the self-cleavage worked out at 0.04.

Turning to C14G G47C, the self-cleavage was determined as 0.04.

For the variant C14G G47A, the self-cleavage came to 0.05.

On to C14G G47U, for which the self-cleavage worked out at 0.04.

As to C14U C9G, the self-cleavage was 0.2.

In the case of C14U C9A, the self-cleavage worked out at 0.12.

In the case of C14U C9U, the self-cleavage turned out to be 0.41.

For C14U G34A, the self-cleavage came out at 0.15.

Turning to C14U G34U, the self-cleavage is 0.11.

With C14U G34C, the self-cleavage was 0.08.

In the case of C15A G19C, the self-cleavage is 0.38.

Consider C15A G19U, for which the self-cleavage worked out at 0.82.

Take C15A G19A: the self-cleavage was 0.92.

Consider C14G C52G, for which the self-cleavage worked out at 0.13.

Regarding C14G C52A, the self-cleavage came to 0.14.

As for C14G C52U, the self-cleavage is 0.18.

Consider C15G C27G, for which the self-cleavage amounted to 0.1.

In the case of C15G C27U, the self-cleavage worked out at 0.08.

Consider C15G C27A, for which the self-cleavage is 0.08.

C14U U37G: the self-cleavage was 0.74.

For C14U U37C, the self-cleavage amounted to 0.57.

For C14U U37A, the self-cleavage was found to be 0.5.

For C14U U43G, the self-cleavage worked out at 0.09.

On to C14U U43C, for which the self-cleavage worked out at 0.09.

For the variant C14U U43A, the self-cleavage was found to be 0.12.

Turning to C14U G54U, the self-cleavage was found to be 0.47.

For the variant C14U G54A, the self-cleavage amounted to 0.17.

Turning to C14U G54C, the self-cleavage was 0.12.

For C14G G30C, the self-cleavage amounted to 0.64.

Take C14G G30A: the self-cleavage came out at 0.07.

Regarding C14G G30U, the self-cleavage was found to be 0.14.

For C15A G42C, the self-cleavage worked out at 0.08.

For C15A G42A, the self-cleavage was determined as 0.12.

C15A G42U: the self-cleavage amounted to 0.05.

For the variant C14U, the self-cleavage is 0.63.

Regarding C15G C9G, the self-cleavage was found to be 0.66.

Regarding C15G C9A, the self-cleavage turned out to be 0.06.

For C15G C9U, the self-cleavage worked out at 0.11.

Regarding C14G C26A, the self-cleavage amounted to 0.03.

For the variant C14G C26U, the self-cleavage stood at 0.07.

On to C14G C26G, for which the self-cleavage turned out to be 0.07.

For C14G G50C, the self-cleavage was determined as 0.08.

Regarding C14G G50A, the self-cleavage is 0.13.

Take C14G G50U: the self-cleavage was found to be 0.1.

Regarding C14U G19U, the self-cleavage turned out to be 0.05.

In the case of C14U G19A, the self-cleavage is 0.09.

As to C14U G19C, the self-cleavage came to 0.03.

With C14U C32U, the self-cleavage stood at 0.06.

Take C14U C32G: the self-cleavage is 0.04.

For the variant C14U C32A, the self-cleavage amounted to 0.04.

On to C14U G45U, for which the self-cleavage worked out at 0.06.

As to C14U G45C, the self-cleavage stood at 0.04.

Regarding C14U G45A, the self-cleavage came to 0.04.

On to C15A G35C, for which the self-cleavage was found to be 0.09.

In the case of C15A G35U, the self-cleavage worked out at 0.35.

Regarding C15A G35A, the self-cleavage turned out to be 0.48.

Consider C14U C25G, for which the self-cleavage is 0.06.

Regarding C14U C25A, the self-cleavage turned out to be 0.06.

As to C14U C25U, the self-cleavage turned out to be 0.1.

C14G C21A: the self-cleavage was found to be 0.09.

On to C14G C21G, for which the self-cleavage is 0.05.

C14G C21U: the self-cleavage stood at 0.16.

C15A G30A: the self-cleavage is 0.02.

For C15A G30C, the self-cleavage was determined as 0.04.

As for C15A G30U, the self-cleavage is 0.03.

Take C14U G35C: the self-cleavage was 0.07.

On to C14U G35U, for which the self-cleavage was determined as 0.21.

For the variant C14U G35A, the self-cleavage came out at 0.43.

Regarding C15A G34U, the self-cleavage was found to be 0.14.

Consider C15A G34A, for which the self-cleavage was found to be 0.23.

Regarding C15A G34C, the self-cleavage turned out to be 0.11.

As for C14G C20A, the self-cleavage stood at 0.17.

Take C14G C20G: the self-cleavage was 0.16.

As for C14G C20U, the self-cleavage was 0.22.

For C14U G47U, the self-cleavage is 0.06.

In the case of C14U G47A, the self-cleavage amounted to 0.07.

Consider C14U G47C, for which the self-cleavage worked out at 0.06.

Turning to C14U U18A, the self-cleavage turned out to be 0.5.

Regarding C14U U18G, the self-cleavage came to 0.53.

C14U U18C: the self-cleavage was found to be 0.51.

As to C14G C33U, the self-cleavage is 0.07.

For the origin of these results see the RNAGym collection of RNA variant scans (doi:10.1002/anie.201605470).
